Laboratory results: ChEMBL document CHEMBL4376883, “Discovery and Optimization of Small Molecules Targeting the Protein-Protein Interaction of Heat Shock Protein 90 (Hsp90) and Cell Division Cycle 37 as Orally Active Inhibitors for the Treatment of Colorectal Cancer” (J Med Chem, 2020)

What was measured:
[1] = target: Heat shock protein HSP 90-beta/Hsp90 co-chaperone Cdc37 (Homo sapiens) (UniProt P08238+Q16543); assay: Inhibition of His-tagged HSP90/GST-tagged Cdc37 (unknown origin) protein-protein interaction at 100 uM measured after 1 hr by HTRF assay relative to control; assay type: protein-complex assay
In short: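 His-Hsp90 and GST-Cdc37 were premixed at a final 80 nM in PBS with 200 mM KF, pH 7.4. Compound was added and the mix incubated 1 h at 37 °C, then read by HTRF. Inhibition rate was taken at 100 μM compound.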

[2] = Distribution coefficient, log D of the compound at pH 7.4 by potentiometric titration method; assay type: physicochemical; conditions: octanol/water
In short: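 log D at pH 7.4 measured by potentiometric titration on a Gemini Profiler.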

[3] = system: L02; assay: Cytotoxicity against human L02 cells measured after 72 hrs by CCK8 assay; assay type: functional, cell-based; conditions: L02, 72 h
In short: (§1)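 Cells grown in RPMI 1640 with 10% FBS at 37 °C, 5% CO2; STR-authenticated and mycoplasma-checked. Seeded at 3000-5000 cells/well and left 24 h. Serial compound dilutions added for 72 h, with matched DMSO as control. Viability read by CCK8 kit using the standard protocol. IC50 values derived from at least three parallel experiments.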

[4] = target: T1, Heat shock protein HSP90 (Homo sapiens, UniProt P07900+P08238); assay: Inhibition of recombinant full-length HSP90 ATPase activity N-terminal domain (9 to 236 residues) (unknown origin) expressed in Escherichia coli BL21 (DE3) measured after 1 hr by ADP hunter plus assay
[5] = target: T1, Heat shock protein HSP90; assay: Binding affinity to recombinant […] HSP90 N-terminal domain (9 to 236 residues) (unknown origin) expressed in Escherichia coli BL21 (DE3) assessed as change in melting temperature by SYPRO dye based thermal shift assay
In short: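 Hsp90 N-terminal domain (10 µM) mixed with compound at 200, 100, 50 or 10 µM in 1× PBS, pH 8.0, with 6× SYPRO Orange. Heated from room temperature to 99 °C at 1 °C/min; fluorescence read at 492 nm excitation and 610 nm emission.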

[6] = target: T1, Heat shock protein HSP90; assay: Binding affinity to recombinant […] HSP90 N-terminal domain (9 to 236 residues) (unknown origin) expressed in Escherichia coli BL21 (DE3) by isothermal calorimetric method
In short: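 ITC: 50 µM Hsp90 in the cell and 300 µM compound in the syringe, both in 20 mM Tris-HCl, 150 mM NaCl, pH 7.4. Nineteen injections at 180 s intervals with stirring at 1000 rpm.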

[7] = target: T1, Heat shock protein HSP90; assay: Binding affinity to recombinant […] biotinylated-HSP90 N-terminal domain (9 to 236 residues) (unknown origin) expressed in Escherichia coli BL21 (DE3) by biolayer interferometry
In short: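 Biotinylated Hsp90 (100 µg/mL) loaded onto streptavidin sensors prewetted 10 min in PBS with 0.05% BSA and 0.01% Tween 20. Analyte binding measured at 28 °C. Double reference subtraction applied; data fitted to a 1:1 model with K_D = K_off/K_on.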

[8] = Permeability of the compound at pH 7.4 by PAMPA; assay type: ADME; conditions: read-out: permeability
In short: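 Permeability coefficient (Pe) was measured at pH 7.4 by double-sink PAMPA.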

[9] = system: A549; assay: Antiproliferative activity against human A549 cells measured after 72 hrs by CCK8 assay; assay type: functional, cell-based; conditions: A549, 72 h; in short: as §1
[10] = system: HCT-116; assay: Antiproliferative activity against human HCT116 cells measured after 72 hrs by CCK8 assay; assay type: functional, cell-based; conditions: HCT-116, 72 h; in short: as §1
[11] = Clearance in mouse liver microsomes at 10 uM preincubated for 5 mins followed by NADPH addition by LC-MS/MS analysis; assay type: ADME, Microsome; conditions: read-out: CLH
In short: (§2)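 Compound at 10 µM preincubated 5 min at 37 °C with human or mouse liver microsomes (0.5 mg/mL) in 100 mM phosphate, pH 7.4. Reaction started with 1 mM NADPH, stopped with cold acetonitrile, centrifuged and analysed by LC-MS/MS.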

[12] = Stability of the compound in mouse plasma assessed as parent compound remaining at 1 uM measured immediately by LC-MS/MS analysis; assay type: ADME, cell-free; conditions: read-out: Stability
In short: (§3)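 Compound diluted from 10 mM DMSO stock to 1 μM in mouse or human plasma and held at 37 °C in a water bath. Reactions were stopped with acetonitrile at 0, 10, 30, 60 and 90 min. Parent compound was quantified by LC-MS/MS as % remaining.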

[13] = Clearance in human liver microsomes at 10 uM preincubated for 5 mins followed by NADPH addition by LC-MS/MS analysis; assay type: ADME, Microsome; conditions: read-out: CLH; in short: as §2
[14] = Stability of the compound in mouse plasma assessed as parent compound remaining at 1 uM measured after 60 mins by LC-MS/MS analysis; assay type: ADME, cell-free; conditions: read-out: Stability; in short: as §3
[15] = Stability of the compound in human plasma assessed as parent compound remaining at 1 uM measured after 10 mins by LC-MS/MS analysis; assay type: ADME, cell-free; conditions: read-out: Stability; in short: as §3
[16] = Stability of the compound in human plasma assessed as parent compound remaining at 1 uM measured immediately by LC-MS/MS analysis; assay type: ADME, cell-free; conditions: read-out: Stability; in short: as §3
[17] = Stability of the compound in mouse plasma assessed as parent compound remaining at 1 uM measured after 10 mins by LC-MS/MS analysis; assay type: ADME, cell-free; conditions: read-out: Stability; in short: as §3
[18] = Half life in mouse liver microsomes at 10 uM preincubated for 5 mins followed by NADPH addition by LC-MS/MS analysis; assay type: ADME, Microsome; in short: as §2
[19] = Stability of the compound in human plasma assessed as parent compound remaining at 1 uM measured after 60 mins by LC-MS/MS analysis; assay type: ADME, cell-free; conditions: read-out: Stability; in short: as §3
[20] = Stability of the compound in mouse plasma assessed as parent compound remaining at 1 uM measured after 90 mins by LC-MS/MS analysis; assay type: ADME, cell-free; conditions: read-out: Stability; in short: as §3
[21] = Half life in human liver microsomes at 10 uM preincubated for 5 mins followed by NADPH addition by LC-MS/MS analysis; assay type: ADME, Microsome; in short: as §2
[22] = Stability of the compound in human plasma assessed as parent compound remaining at 1 uM measured after 90 mins by LC-MS/MS analysis; assay type: ADME, cell-free; conditions: read-out: Stability; in short: as §3
[23] = Stability of the compound in human plasma assessed as parent compound remaining at 1 uM measured after 30 mins by LC-MS/MS analysis; assay type: ADME, cell-free; conditions: read-out: Stability; in short: as §3
[24] = Stability of the compound in mouse plasma assessed as parent compound remaining at 1 uM measured after 30 mins by LC-MS/MS analysis; assay type: ADME, cell-free; conditions: read-out: Stability; in short: as §3

CNc1nccc(Nc2ccc(N(CC(=O)O)S(=O)(=O)c3c(C)cc(C)cc3C)cc2)n1
inhibition [1]: < 50%

CCNc1nccc(Nc2ccc(N(CC(=O)O)S(=O)(=O)c3c(C)cc(C)cc3C)cc2)n1
inhibition [1]: < 50%

COC(=O)CN(c1ccc(Nc2ccnc(N3CCNCC3)n2)cc1)S(=O)(=O)c1c(C)cc(C)cc1C
logD [2]: 2.63 | IC50 [3]: > 50 µM | inhibition [1]: 95.5% | IC50 [4]: > 100 µM | ΔTm [5]: 3.53 °C | Kd [6]: 1.73 µM | Kd [7]: 1.97 µM | Papp [8]: 1010 nm/s | IC50 [9]: 43.3 µM | IC50 [10]: 6.25 µM

COc1ccc(OC)c(S(=O)(=O)Nc2ccc(Nc3ccnc(N4CCCC4)n3)cc2)c1
inhibition [1]: 41.8%

COC(=O)CN(c1ccc(Nc2ccnc(N3CCCCC3)n2)cc1)S(=O)(=O)c1c(C)cc(C)cc1C
inhibition [1]: 79.1%

COc1cc(S(=O)(=O)Nc2ccc(Nc3ccnc(N4CCCC4)n3)cc2)c(C)cc1C
logD [2]: 4.82 | inhibition [1]: 56.3% | Kd [7]: 21.1 µM | Papp [8]: 659 nm/s

COC(=O)CN(c1ccc(Nc2ccnc(N3CCN(C)CC3)n2)cc1)S(=O)(=O)c1c(C)cc(C)cc1C
inhibition [1]: 70.1%

Cc1cc(C)c(S(=O)(=O)N(CC(=O)O)c2ccc(Nc3ccnc(N4CCCC4)n3)cc2)c(C)c1
logD [2]: 1.67 | microsomal CLint at 10 µM [11]: 59 µL/min/mg | remaining at 0 min, 1 µM [12]: 100% | IC50 [3]: > 50 µM | microsomal CLint at 10 µM [13]: 32.6 µL/min/mg | remaining at 1 h, 1 µM [14]: 71% | remaining at 10 min, 1 µM [15]: 101% | remaining at 0 min, 1 µM [16]: 100% | IC50 [4]: > 100 µM | remaining at 10 min, 1 µM [17]: 100% | Kd [6]: 7.81 µM | Kd [7]: 7.41 µM | Papp [8]: 704 nm/s | half-life at 10 µM [18]: 16.8 min | remaining at 1 h, 1 µM [19]: 76% | remaining at 1.5 h, 1 µM [20]: 59% | half-life at 10 µM [21]: 30.4 min | IC50 [9]: 55.7 µM | remaining at 1.5 h, 1 µM [22]: 62% | IC50 [10]: 10.2 µM | remaining at 0.5 h, 1 µM [23]: 92% | remaining at 0.5 h, 1 µM [24]: 86%

CCN(CC)c1nccc(Nc2ccc(N(CC(=O)O)S(=O)(=O)c3c(C)cc(C)cc3C)cc2)n1
inhibition [1]: 79.6%

CCNc1nccc(Nc2ccc(N(CC(=O)OC)S(=O)(=O)c3c(C)cc(C)cc3C)cc2)n1
inhibition [1]: < 50%

COC(=O)CN(c1ccc(Nc2ccnc(N3CCCC3)n2)cc1)S(=O)(=O)c1c(C)cc(C)cc1C
inhibition [1]: 65.4%

Cc1cc(C)c(S(=O)(=O)N(CC#N)c2ccc(Nc3ccnc(N4CCNCC4)n3)cc2)c(C)c1
logD [2]: 2.01 | inhibition [1]: 64.3% | IC50 [4]: > 100 µM | ΔTm [5]: 1.1 °C | Papp [8]: 615 nm/s

Cc1cc(C)c(S(=O)(=O)N(CC(=O)O)c2ccc(Nc3ccnc(NC4CC4)n3)cc2)c(C)c1
inhibition [1]: < 50%

COC(=O)CN(c1ccc(Nc2ccnc(N3CCCCCC3)n2)cc1)S(=O)(=O)c1c(C)cc(C)cc1C
inhibition [1]: < 50%

Cc1cc(C)c(S(=O)(=O)N(CC(=O)O)c2ccc(Nc3ccnc(N4CCCCCC4)n3)cc2)c(C)c1
inhibition [1]: < 50%

CNc1nccc(Nc2ccc(N(CC(=O)OC)S(=O)(=O)c3c(C)cc(C)cc3C)cc2)n1
inhibition [1]: < 50%

O=S(=O)(Nc1ccc(Nc2ccnc(N3CCCC3)n2)cc1)c1ccc2ccccc2c1
inhibition [1]: 46.7%
